Converted amounts (≈) assume the structure as drawn. The source made the active and inactive calls. The rule behind the calls is not given here.
Experiments:
ASK = assay: Cytotoxicity against human ASK cells at 20 ug/mL; format: functional, cell-based
Col2 = assay: Cytotoxicity against human Col2 cells; format: functional; conditions: read-out: ED50 (the source's name)
Lu1 = assay: Cytotoxicity against human Lu1 cells; format: functional; conditions: read-out: ED50 (the source's name)
[1] = Cytotoxicity against human multidrug-resistant KBV1 cells in absence of vinblastine; format: functional; conditions: KB-V1, read-out: ED50 (the source's name)
[2] = Cytotoxicity against human multidrug-resistant KB-V1+ cells in presence of vinblastine; format: functional; conditions: read-out: ED50 (the source's name)
[3] = Cytotoxicity against human BC1 cells; format: functional; conditions: read-out: ED50 (the source's name)
KB = assay: Cytotoxicity against human KB cells; format: functional; conditions: read-out: ED50 (the source's name)
LNCaP = assay: Cytotoxicity against hormone-dependent human LNCaP cells; format: functional; conditions: read-out: ED50 (the source's name)
ZR-75-1 = assay: Cytotoxicity against hormone-dependent human ZR751 cells; format: functional; conditions: read-out: ED50 (the source's name)
[4] = Cytotoxicity against human U373 cells; format: functional, U-373MG ATCC; conditions: U373 MG, read-out: ED50 (the source's name)
HT = assay: Cytotoxicity against human HT cells; format: functional; conditions: read-out: ED50 (the source's name)
[5] = Cytotoxicity against human Mel2 cells; format: functional; conditions: read-out: ED50 (the source's name)
A-431 = assay: Cytotoxicity against human A431 cells; format: functional; conditions: read-out: ED50 (the source's name)
A2780 [6] = assay: Induction of apoptosis in human p53 wild type A2780S at 0.15 uM after 24 hrs by TdT assay; format: functional
In short: (§1)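 A2780S (p53 wild-type) and A2780R (p53 mutant) ovarian carcinoma cells were exposed for 24 h at 0–30 µM. Cells (10^6) were trypsinized and fixed in 1% methanol-free formaldehyde/PBS for 15 min on ice. They were washed twice with PBS and fixed in 80% EtOH at −20 °C for 16 h. A TdT assay (APO-Direct kit, minor modifications) then scored % apoptotic cells.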

M109 [7] = assay: Antitumor activity against mouse M109 cells xenografted CDF1 mouse model at 8 mg/kg, ip for 5 days; format: functional; conditions: route intraperitoneal
In short: (§2)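 A 2% w/v brei of M109 murine lung carcinoma was prepared in RPMI from harvested solid tumors. Female CDF1 mice (six per group) were implanted ip with 0.5 mL. Compound was given ip daily for 5 days, beginning 1 day after implantation. The endpoint was lifespan, expressed as %T/C (treated over control lifespan × 100%).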

[8] = target: T1, DNA topoisomerase 1 (Homo sapiens) (UniProt P11387); assay: Inhibition of topoisomerase 1 at 10 to 100 uM
T1 sequence (whole entry): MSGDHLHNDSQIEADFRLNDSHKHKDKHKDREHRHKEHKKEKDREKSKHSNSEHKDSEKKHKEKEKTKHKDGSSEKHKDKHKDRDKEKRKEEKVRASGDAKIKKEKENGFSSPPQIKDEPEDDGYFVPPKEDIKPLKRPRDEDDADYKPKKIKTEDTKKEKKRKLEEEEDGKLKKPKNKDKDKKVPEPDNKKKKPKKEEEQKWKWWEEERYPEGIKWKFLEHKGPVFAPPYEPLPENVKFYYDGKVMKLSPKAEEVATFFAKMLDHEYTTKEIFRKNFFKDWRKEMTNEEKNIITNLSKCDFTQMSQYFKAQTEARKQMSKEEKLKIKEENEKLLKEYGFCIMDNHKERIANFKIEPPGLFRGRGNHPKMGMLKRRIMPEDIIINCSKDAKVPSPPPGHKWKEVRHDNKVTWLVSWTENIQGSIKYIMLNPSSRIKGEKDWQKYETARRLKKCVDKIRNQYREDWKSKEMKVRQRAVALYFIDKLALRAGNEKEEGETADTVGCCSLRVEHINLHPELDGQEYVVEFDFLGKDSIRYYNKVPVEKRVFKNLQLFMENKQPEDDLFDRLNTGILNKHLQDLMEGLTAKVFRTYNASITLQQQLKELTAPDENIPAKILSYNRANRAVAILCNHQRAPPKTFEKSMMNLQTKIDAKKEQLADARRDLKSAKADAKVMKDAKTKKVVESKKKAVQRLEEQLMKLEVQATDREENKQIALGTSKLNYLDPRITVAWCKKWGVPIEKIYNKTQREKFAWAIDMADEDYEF

A2780 [9] = assay: Induction of apoptosis in human p53 wild type A2780S at 1.5 uM after 24 hrs by TdT assay; format: functional; in short: as §1
A2780 [10] = assay: Induction of apoptosis in human p53 […] at 15 uM after 24 hrs by TdT assay; format: functional; conditions: in the assay text read “A2780R” for “A2780S”; in short: as §1
A2780 [11] = assay: Induction of apoptosis in human p53 wild type A2780S at 30 uM after 24 hrs by TdT assay; format: functional; in short: as §1
A2780R = assay: Induction of apoptosis in human p53 mutant A2780R at 1.5 uM after 24 hrs by TdT assay
[12] = Inhibition of topoisomerase 2 at 10 to 100 uM
A2780 [13] = assay: Induction of apoptosis in human p53 wild type A2780S at 15 uM after 24 hrs by TdT assay; format: functional; in short: as §1
[14] = Inhibition of tubulin polymerization at 10 to 100 uM
A2780 [15] = assay: Induction of apoptosis in human p53 […] at 30 uM after 24 hrs by TdT assay; format: functional; conditions: in the assay text read “A2780R” for “A2780S”; in short: as §1
M109 [16] = assay: Antitumor activity against mouse M109 cells xenografted CDF1 mouse model at 24 mg/kg, ip for 5 days; format: functional; conditions: route intraperitoneal; in short: as §2
A2780 [17] = assay: Induction of apoptosis in human p53 mutant A2780R at 7.5 uM after 24 hrs by TdT assay
A2780 [18] = assay: Induction of apoptosis in human p53 mutant A2780R at 0.15 uM after 24 hrs by TdT assay
Nucleic Acid = assay: Binding affinity to DNA assessed as DNA intercalation; format: nucleic-acid assay
A2780 [19] = assay: Induction of apoptosis in human p53 wild type A2780S at 7.5 uM after 24 hrs by TdT assay; format: functional; in short: as §1

| SMILES | Activity (ASK) | EC50 (Col2) | EC50 (Lu1) | EC50 [1] | EC50 [2] | EC50 [3] | EC50 (KB) | EC50 (LNCaP) | EC50 (ZR-75-1) | EC50 [4] | EC50 (HT) | also measured |
| --- | --- | --- | --- | --- | --- | --- | --- | --- | --- | --- | --- | --- |
| C=C1C(=O)O[C@@H]2[C@@H]1C[C@@H](O)[C@H](C)[C@@](O)(C(=O)CC(C)O)[C@H]2OC(=O)C(C)CC (stereo partly drawn) | inactive | 8.7 µg/mL (≈ 21.8 µM) | 16.8 µg/mL (≈ 42.2 µM) | > 20 µg/mL | > 20 µg/mL | 9 µg/mL (≈ 22.6 µM) | 12.7 µg/mL (≈ 31.9 µM) | 8.1 µg/mL (≈ 20.3 µM) | – | – | – | – |
| C=C1C(=O)O[C@@H]2[C@@H]1[C@@H](O)C[C@H](C)[C@@](O)(C(=O)/C=C/C)[C@H]2OC(=O)/C(C)=C\C | inactive | 5.7 µg/mL (≈ 15.1 µM) | 2.3 µg/mL (≈ 6.08 µM) | 3 µg/mL (≈ 7.93 µM) | 1.7 µg/mL | 4.2 µg/mL (≈ 11.1 µM) | 1.4 µg/mL (≈ 3.7 µM) | 0.4 µg/mL (≈ 1.06 µM) | 1.4 µg/mL (≈ 3.7 µM) | – | – | – |
| C=C[C@@](C)(O)C[C@@H](O)/C=C(\C)CC/C=C(\C)COC(C)=O | inactive | 6.2 µg/mL (≈ 20.9 µM) | > 20 µg/mL | 10.9 µg/mL (≈ 36.8 µM) | > 20 µg/mL | 8.7 µg/mL (≈ 29.4 µM) | 3.5 µg/mL (≈ 11.8 µM) | > 20 µg/mL | – | 6.3 µg/mL (≈ 21.3 µM) | 9.5 µg/mL (≈ 32.1 µM) | – |
| C=C1C(=O)O[C@@H]2[C@@H]1CC(=O)[C@H](C)[C@@](O)(C(=O)/C=C/C)[C@H]2OC(=O)C(C)CC (stereo partly drawn) | inactive | 1.2 µg/mL (≈ 3.17 µM) | 2.3 µg/mL (≈ 6.08 µM) | 2 µg/mL (≈ 5.29 µM) | 1.1 µg/mL | 0.5 µg/mL (≈ 1.32 µM) | 1.1 µg/mL (≈ 2.91 µM) | 0.4 µg/mL (≈ 1.06 µM) | – | – | – | – |
| C=C1C(=O)O[C@@H]2[C@@H]1C[C@@H](O)[C@H](C)[C@@](O)(C(=O)/C=C/C)[C@H]2OC(=O)/C(C)=C\C | inactive | 0.5 µg/mL (≈ 1.32 µM) | 1.1 µg/mL (≈ 2.91 µM) | 1.2 µg/mL (≈ 3.17 µM) | 1.3 µg/mL | 0.6 µg/mL (≈ 1.59 µM) | 0.3 µg/mL (≈ 0.793 µM) | 0.16 µg/mL (≈ 0.423 µM) | 0.2 µg/mL (≈ 0.529 µM) | 0.2 µg/mL (≈ 0.529 µM) | 0.3 µg/mL (≈ 0.793 µM) | EC50 [5]: 0.5 µg/mL (≈ 1.32 µM); EC50 (A-431): 0.2 µg/mL (≈ 0.529 µM) |
| COc1c(O)cc2oc(-c3ccc(O)cc3)cc(=O)c2c1O [HISPIDULIN] | inactive | > 20 µg/mL | > 20 µg/mL | 8.7 µg/mL (≈ 29 µM) | 1.3 µg/mL | > 20 µg/mL | 18.8 µg/mL (≈ 62.6 µM) | 7.1 µg/mL (≈ 23.6 µM) | 1.2 µg/mL (≈ 4 µM) | 8.8 µg/mL (≈ 29.3 µM) | 10.1 µg/mL (≈ 33.6 µM) | EC50 [5]: 14.6 µg/mL (≈ 48.6 µM); EC50 (A-431): 1.2 µg/mL (≈ 4 µM) |
| C=C1C(=O)O[C@@H]2[C@@H]1CC(=O)[C@H](C)[C@@](O)(C(=O)CC(C)OC)[C@H]2OC(=O)C(C)CC (stereo partly drawn) | inactive | 3.1 µg/mL (≈ 7.55 µM) | 4.4 µg/mL (≈ 10.7 µM) | 4 µg/mL (≈ 9.75 µM) | 5 µg/mL | 1.2 µg/mL (≈ 2.92 µM) | 6.6 µg/mL (≈ 16.1 µM) | 0.5 µg/mL (≈ 1.22 µM) | – | – | – | – |
| C=C1C(=O)O[C@@H]2[C@@H]1C[C@@H](O)[C@H](C)[C@@](O)(C(=O)/C=C/C)[C@H]2OC(=O)C(C)CC (stereo partly drawn) | inactive | 1.1 µg/mL (≈ 2.89 µM) | 0.9 µg/mL (≈ 2.37 µM) | 0.9 µg/mL (≈ 2.37 µM) | 1.6 µg/mL | 0.8 µg/mL (≈ 2.1 µM) | 1 µg/mL (≈ 2.63 µM) | 0.5 µg/mL (≈ 1.31 µM) | – | – | – | Activity (A2780 [6]): 1.17%; T/C (M109 [7]): 103%; Activity [8]: inactive; Activity (A2780 [9]): 1.27%; Activity (A2780 [10]): 31.87%; Activity (A2780 [11]): 78.14%; Activity (A2780R): 1.66%; Activity [12]: inactive; Activity (A2780 [13]): 51.67%; Activity [14]: inactive; Activity (A2780 [15]): 49.25%; T/C (M109 [16]): 113%; Activity (A2780 [17]): 2.63%; Activity (A2780 [18]): 0.77%; Activity (Nucleic Acid): inactive; Activity (A2780 [19]): 61.31% |
| C=C1C(=O)O[C@@H]2[C@@H]1[C@H]1O[C@H]1[C@H](C)[C@@](O)(C(=O)/C=C/C)[C@H]2OC(=O)/C(C)=C\C | inactive | 0.8 µg/mL (≈ 2.13 µM) | 0.5 µg/mL (≈ 1.33 µM) | 0.2 µg/mL (≈ 0.531 µM) | 0.9 µg/mL | 0.3 µg/mL (≈ 0.797 µM) | 0.3 µg/mL (≈ 0.797 µM) | – | – | 0.2 µg/mL (≈ 0.531 µM) | 0.16 µg/mL (≈ 0.425 µM) | – |
| C=C1C(=O)O[C@@H]2[C@@H]1CC[C@H](C)[C@@](O)(C(=O)/C=C/C)[C@H]2OC(=O)/C(C)=C\C | inactive | 0.9 µg/mL (≈ 2.48 µM) | 0.4 µg/mL (≈ 1.1 µM) | 1.6 µg/mL (≈ 4.41 µM) | 0.3 µg/mL | 0.8 µg/mL (≈ 2.21 µM) | 0.4 µg/mL (≈ 1.1 µM) | 1 µg/mL (≈ 2.76 µM) | 1.4 µg/mL (≈ 3.86 µM) | 0.2 µg/mL (≈ 0.552 µM) | 0.4 µg/mL (≈ 1.1 µM) | – |
